Assay outcomes from PubChem BioAssay.
ATG4B inhibitor = blocks human ATG4B protease cleavage of LC3 substrate | Q9Y4P1 | ATG4B cleavage of LC3-PLA2, NBD-HPC fluorescence, 1 h | inhibition, % at 8.33 µM | hit rate 0.51% among 340,000 | AID 504462; in the data active means inhibition above about 40%
SR-BI DiI inh = mouse SR-BI HDL lipid transfer inhibition | inhibition, % at 12.5 µM | AID 488896 | Q61009 | ldlA[mSR-BI] CHO cells, DiI-HDL uptake fluorescence, 3 h | hit rate 0.96% among 320,000;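 active means mean replicate inhibition of at least 70% and a set share of replicates each scoring 70 or more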;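 further: 0% = median of neutral control wells and 100% = median of positive control wells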
Target sequence (Q61009 whole entry, looked up): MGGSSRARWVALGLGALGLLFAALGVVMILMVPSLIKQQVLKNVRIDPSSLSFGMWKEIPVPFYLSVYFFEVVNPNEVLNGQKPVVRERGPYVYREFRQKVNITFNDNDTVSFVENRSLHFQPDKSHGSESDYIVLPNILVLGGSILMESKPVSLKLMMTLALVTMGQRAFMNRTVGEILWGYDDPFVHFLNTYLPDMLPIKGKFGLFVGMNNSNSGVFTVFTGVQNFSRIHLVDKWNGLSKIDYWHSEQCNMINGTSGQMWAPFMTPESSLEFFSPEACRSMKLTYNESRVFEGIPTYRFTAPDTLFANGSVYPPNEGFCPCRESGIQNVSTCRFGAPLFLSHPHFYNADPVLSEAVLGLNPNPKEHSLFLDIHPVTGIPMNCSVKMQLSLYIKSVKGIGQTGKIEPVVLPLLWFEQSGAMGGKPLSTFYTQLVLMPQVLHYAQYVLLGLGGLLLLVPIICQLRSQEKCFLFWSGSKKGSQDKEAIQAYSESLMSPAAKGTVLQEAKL
CAL PDZ FP-1 = inhibitors of human CAL PDZ peptide binding. inhibition, % at 20 µM. hit rate 0.02% among 330,000. Q9HD26. purified CAL PDZ, TMR-peptide fluorescence polarization, 1 h;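 active means highest replicate inhibition of at least 40%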;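 further: plate controls were DMSO neutral control wells for no effect and unlabeled competitor peptide control wells for full effect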
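Test system: tagged CAL PDZ domain / Buffer or medium: sodium phosphate/NaCl buffer pH 7.4 with TCEP, IgG, Thesit / Reagent: TMR-labelled reporter peptide T*-PRC34 bound in PDZ groove / Compound dosing: single point, 20 µM / Schedule: 1 h incubation at room temperature before polarization reading / Technique: fluorescence polarization (mP) / Benchmarks: unlabelled peptide, DMSO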
CAL PDZ FP-2 = blocks peptide binding to the human CAL PDZ domain. purified CAL PDZ, TMR-peptide fluorescence polarization, 1 h. Q9HD26. hit rate 0.92% among 300,000. inhibition, % at 24.9 µM;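 active means mean inhibition of at least 30% with at least half of replicates also reaching 30%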;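 further: 0% = DMSO neutral control and 100% = excess unlabeled competitor peptide PRC23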
SR-BI DiI-HDL act = activators of SR-BI mediated HDL lipid uptake | CHO ldlA[mSR-BI] cells, DiI-HDL uptake fluorescence, 3 h; 100 = double the neutral-control signal | hit rate 0.096% among 320,000 | activation, % at 12.5 µM;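 active means mean replicate activation of at least 60% and every replicate at or above 60%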;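 further: 0% = median plate neutral-control signal and 100% = twice that signal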
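Test system: SR-BI-overexpressing, LDLR-lacking CHO cells. Measured by: DiI fluorescence, bottom read. Medium: Ham's F12 with 0.5% BSA, HEPES 25 mM, pH 7.4. Timing: 3 h uptake period with compound, 37 °C.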
The depositor's hits bear a star; . = no result shown. Sampled rows, rich in hits. Any-hit rate of the full collection: about 2.3%.

SMILES	ATG4B inhibitor	SR-BI DiI inh	CAL PDZ FP-1	CAL PDZ FP-2	SR-BI DiI-HDL act
O=C(NCCCN1CCOCC1)c1ccc2c(c1)N(Cc1ccccc1)CCS2	-6.2	54.3	-1.0	58.3*	-54.3
Cc1ccc([C@@H]2CC=C(C(=O)O)[C@H](c3ccc(C(C)(C)C)cc3)N2S(=O)(=O)c2ccc(C)cc2)cc1	37.2	5.4	-0.8	-2.8	-5.4
Cc1cc(C)c(O)c(CN(C)Cc2cc(Cl)cc(Cl)c2O)c1	1.0	112.2*	-1.9	0.2	-112.2
CCN(CC)C(=O)Cn1cc(C(=O)C(=O)N2CCc3ccccc32)c2ccccc21	34.1	-2.9	-1.5	46.1*	2.9
COc1cc(/C=C\C(=O)NCc2ccc3[nH]c(C)cc3c2)cc(OC)c1OC	-21.1	75.5*	-0.4	.	-75.5
CCOC(=O)C(=O)NC12CC3CC(CC(C3)C1)C2	1.3	-63.1	0.5	4.5	63.1*
CC1OC(c2ccccc2)OC2COC(c3ccccc3)OC12 (configuration not stated)	2.5	-0.5	-2.0	-3.6	0.5
CN(C)c1nc(F)c(F)c(S(=O)(=O)c2ccccc2)c1F	14.0	-22.6	-0.3	-5.4	22.6
O=C(Nc1ccccc1)N1CCC(C(=O)N2CCN(c3ccccc3F)CC2)CC1	-3.1	79.8*	-0.4	.	-79.9
CCOc1ccccc1CN1C(=O)NC2(CCCCCC2)C1=O	2.4	6.4	-0.2	-0.6	-6.4
COc1ccc(C(=O)N/N=C/c2cc(Br)ccc2O)cc1OC	-11.6	120.0*	-8.0	-5.5	-120.0
Cc1ccc(C(=O)/C=C/NNC(=O)c2ccccc2O)cc1	6.9	37.7	.	0.5	-37.7
Cn1cnnc1SCC(=O)c1c(N)n(Cc2ccccc2)c(=O)n(C)c1=O	-6.4	-42.8	-0.4	-6.3	42.8
CCOc1ccc(C(=O)N/N=C/c2cc(Cl)ccc2[N+](=O)[O-])cc1	1.0	57.6	-2.7	-2.1	-57.6
COC(=O)c1ccc(C2N=C(c3cccs3)CC(c3ccccc3O)N2)cc1 (configuration not stated)	-13.2	74.8*	-0.4	-0.9	-74.8
Cc1ccc(C)c(NC(=O)CCN2CCN(CCO)CC2)c1	2.2	6.8	-1.0	.	-6.8
CCOc1ccccc1NCc1cc(=O)oc2cc(C)c(O)cc12	0.3	73.6*	-2.0	-1.8	-73.6
C/C(CCC1CC(C)OC1=O)=N\NC(N)=O (configuration not stated)	-7.6	.	.	.	.
Cc1cc(C)c(OCC(=O)Nc2ccccn2)c([N+](=O)[O-])c1	-3.4	0.5	-0.3	-0.5	-0.5
CC(C(=O)NC(C)(C)C)N(C(=O)CS(=O)CC(=O)Nc1ccc(F)cc1)c1ccccc1F (configuration not stated)	-0.7	.	1.4	33.2*	.
O=C(Nc1ccc(NC(=O)c2cccs2)cc1)c1cccnc1	-4.4	-6.4	0.7	-2.4	6.4
COc1ccc(-c2c(-c3ccc4c(c3)OCO4)c3ccccc3n2C)cc1	-0.3	10.6	0.3	-7.7	-10.6
O=C(c1ccc(CNS(=O)(=O)c2ccc(Br)cc2)cc1)N1CCCC1	0.2	17.0	-0.2	.	-17.0
CC(C)Oc1ccc(C(=O)OCC(=O)NC(=O)NC2CCCC2)cc1	8.6	-3.2	-0.5	3.5	3.2
CNC(=S)N(Cc1ccc(Cl)cc1)Cc1cccs1	1.1	-29.1	-1.3	-1.4	29.1
SMILES	ATG4B inhibitor	SR-BI DiI inh	CAL PDZ FP-1	CAL PDZ FP-2	SR-BI DiI-HDL act
CC12C(=O)N(Cc3ccco3)C(=O)C1C1c3ccccc3C2c2ccccc21 (configuration not stated)	-13.1	-9.4	.	102.8*	9.4
O=C(Nc1ccn([C@H]2CC[C@@H](CO)O2)c(=O)n1)c1ccccc1	3.5	-17.6	-1.8	0.7	17.6
CC1(C)CC2(CC(c3cccs3)c3cc(Cl)c(O)cc3O2)NC(=S)N1 (configuration not stated)	-15.1	89.9*	.	-4.2	-89.9
N/C(=N\O)c1ccc(NC(=O)c2ccc(Br)o2)cc1	-10.3	-16.4	-0.2	67.4*	16.5
COc1cccc(CN2CC(C(=O)NC3CCC3)CCC2=O)c1 (configuration not stated)	-1.7	-14.2	-0.8	-4.7	14.2
C=CCOC(=O)C1=C(C)NC(SCC)=C(C#N)C1c1ccc(Cl)cc1 (configuration not stated)	-0.1	82.7*	-2.4	-0.1	-82.7
CN(C)S(=O)(=O)c1ccc2c(c1)nc(CCC(=O)NCCc1ccc(Cl)cc1)n2C	-2.5	14.2	0.6	-2.2	-14.2
